# Measurements published in ChEMBL document CHEMBL5143562, “α-Synuclein Aggregation Inhibitory Prunolides and a Dibrominated β-Carboline Sulfamate from the Ascidian Synoicum prunum” (J Nat Prod, 2022).
# Active and inactive are the calls of the source. The calls are words filed in the database; no cut-off is given here.
# System: not listed separately
# Experiment: Toxicity in mouse primary midbrain culture assessed as change in tyrosine hydroxylase positive dopamine neuron at 0.5 uM
# Assay type: tissue-based
# Details: not given
# How it was run: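 Primary embryonic mouse midbrain cultures given sonicated mouse α-syn PFFs (2.5 µg/mL final) on DIV8. Compound, 0.1% DMSO vehicle or 50 ng/mL GDNF added ~15 min later. Fixed DIV15, immunostained for TH and pSer129-α-syn, DAPI nuclei. Nine fields per well imaged at 10×. TH+ neurons with/without pSyn aggregates counted. ≥3 independent cultures, ≥3 wells each. Randomized-block ANOVA with Benjamini-Krieger-Yekutieli correction, mean ± SD.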
row,Compound,Activity
1,O=C1C=C(c2cc(Br)c(O)c(Br)c2)[C@]2(O1)O[C@]1(OC(=O)C=C1c1cc(Br)c(O)c(Br)c1)C(c1ccc(O)c(Br)c1)=C2c1ccc(O)c(Br)c1,Non-Toxic
2,O=C1C=C(c2cc(Br)c(O)c(Br)c2)[C@]2(O1)O[C@]1(OC(=O)C=C1c1cc(Br)c(O)c(Br)c1)C(c1cc(Br)c(O)c(Br)c1)=C2c1cc(Br)c(O)c(Br)c1,Non-Toxic
3,O=C1C=C(c2ccc(O)cc2)[C@]2(O1)O[C@]1(OC(=O)C=C1c1ccc(O)cc1)C(c1ccc(O)cc1)=C2c1ccc(O)cc1,Non-Toxic

# Molecular target: Alpha-synuclein (Mus musculus) (UniProt O55042)
# Experiment: Inhibition of PFF-induced alpha-Synuclein aggregation in mouse primary midbrain culture assessed as decrease in tyrosine hydroxylase positive dopamine neuron with p-Syn aggregation at 0.5 uM incubated for 7 days by immunostaining analysis
# Details: time 7.0 day
row,Compound,inhibition
1,O=C1C=C(c2cc(Br)c(O)c(Br)c2)[C@]2(O1)O[C@]1(OC(=O)C=C1c1cc(Br)c(O)c(Br)c1)C(c1ccc(O)c(Br)c1)=C2c1ccc(O)c(Br)c1,Active

# System: Plasmodium falciparum
# Experiment: Antiplasmodial activity against Plasmodium falciparum 3D7 assessed as inhibition of parasite growth incubated for 72 hrs by DAPI staining based confocal microscopic analysis
# Assay type: functional, organism-based
# Details: 3D7, 72 h
# How it was run: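 P. falciparum 3D7 in imaging plates, 2% parasitemia, 0.3% hematocrit, 16-point dilution series 0.4 nM–40 µM (N=2), 72 h at 37 °C under 5% O2/5% CO2/90% N2. DAPI stain, confocal imaging. Percent inhibition normalised to in-plate 5 µM puromycin (positive) and 0.4% DMSO (negative) controls. IC50 from sigmoidal nonlinear regression.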
row,Compound,IC50 [µM]
1,O=C(O)c1cc2c([nH]c3ccc(Br)cc32)c(C(=O)c2cn(S(=O)(=O)O)c3ccc(Br)cc23)n1,15.1
2,O=C1C=C(c2ccc(O)cc2)[C@]2(O1)O[C@]1(OC(=O)C=C1c1ccc(O)cc1)C(c1ccc(O)cc1)=C2c1ccc(O)cc1,5.1

# Molecular target: Alpha-synuclein (Homo sapiens) (UniProt P37840)
# Experiment: Inhibition of alpha-Synuclein (unknown origin) aggregation assessed as time difference in midpoint of aggregation at compound to protein molar ratio of 1:1 incubated for 36 hrs under shaking condition and measured every 6 hrs by Thioflavin T based fluorescence assay relative to control
# Details: not given
# How it was run: (§1)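 Wells held 80 µM α-syn, 50 µM ThT (from 5 mM stock in glycine-NaOH pH 8.0), 80–400 µM compound, saline Tris buffer and a teflon ball. Shaken at 100 rpm, 37 °C, 36 h. Fluorescence (ex 460/em 500 nm) read every 6 h, triplicates. Protein-only wells set 100% aggregation. Percent inhibition taken at end; t50 is the shift in h of the aggregation midpoint.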
row,Compound,TIME [h]
1,O=C1C=C(c2ccc(O)cc2)[C@]2(O1)O[C@]1(OC(=O)C=C1c1ccc(O)cc1)C(c1ccc(O)c(Br)c1)=C2c1ccc(O)cc1,2
2,O=C1C=C(c2cc(Br)c(O)c(Br)c2)[C@]2(O1)O[C@]1(OC(=O)C=C1c1cc(Br)c(O)c(Br)c1)C(c1ccc(O)c(Br)c1)=C2c1ccc(O)c(Br)c1,9.4
3,O=C1C=C(c2cc(Br)c(O)c(Br)c2)[C@]2(O1)O[C@]1(OC(=O)C=C1c1cc(Br)c(O)c(Br)c1)C(c1cc(Br)c(O)c(Br)c1)=C2c1cc(Br)c(O)c(Br)c1,10
4,O=C1C=C(c2ccc(O)cc2)[C@]2(O1)O[C@]1(OC(=O)C=C1c1ccc(O)cc1)C(c1ccc(O)cc1)=C2c1ccc(O)cc1,6.2

# Molecular target: Alpha-synuclein (Homo sapiens) (UniProt P37840)
# Experiment: Binding affinity to alpha-Synuclein (unknown origin) at compound to protein molar ratio of 5:1 incubated for 3 hrs by mass spectroscopy analysis
# Details: not given
# How it was run: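 α-Syn (10 µM) in 10 mM ammonium acetate. Compound (100 µM, in methanol) added at 5:1 ligand:protein and kept 3 h at rt. Positive-mode HRESIMS, calibrated with sodium trifluoroacetate. Spectra inspected for extra peaks of protein–ligand complexes; scored yes/no.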
row,Compound,Activity
1,O=C1C=C(c2ccc(O)cc2)[C@]2(O1)O[C@]1(OC(=O)C=C1c1ccc(O)cc1)C(c1ccc(O)c(Br)c1)=C2c1ccc(O)cc1,Active
2,O=C1C=C(c2cc(Br)c(O)c(Br)c2)[C@]2(O1)O[C@]1(OC(=O)C=C1c1cc(Br)c(O)c(Br)c1)C(c1ccc(O)c(Br)c1)=C2c1ccc(O)c(Br)c1,Active
3,O=C1C=C(c2cc(Br)c(O)c(Br)c2)[C@]2(O1)O[C@]1(OC(=O)C=C1c1cc(Br)c(O)c(Br)c1)C(c1cc(Br)c(O)c(Br)c1)=C2c1cc(Br)c(O)c(Br)c1,Active
4,O=C1C=C(c2ccc(O)cc2)[C@]2(O1)O[C@]1(OC(=O)C=C1c1ccc(O)cc1)C(c1ccc(O)cc1)=C2c1ccc(O)cc1,Active

# System: HEK293
# Experiment: Cytotoxicity against human HEK293 cells measured after 72 hrs by resazurin assay
# Assay type: toxicity, cell-based
# Details: hek293, 72 h
# How it was run: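 HEK293 cells, 2000 per well, exposed to compound for 72 h at 37 °C. Medium then swapped for 44 µM resazurin for 6 h and fluorescence read. Viability referenced to 40 µM puromycin (positive) and 0.4% DMSO (negative). IC50 by curve fitting.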
row,Compound,Activity
1,O=C(O)c1cc2c([nH]c3ccc(Br)cc32)c(C(=O)c2cn(S(=O)(=O)O)c3ccc(Br)cc23)n1,Toxic
2,O=C1C=C(c2cc(Br)c(O)c(Br)c2)[C@]2(O1)O[C@]1(OC(=O)C=C1c1cc(Br)c(O)c(Br)c1)C(c1ccc(O)c(Br)c1)=C2c1ccc(O)c(Br)c1,Toxic
3,O=C1C=C(c2cc(Br)c(O)c(Br)c2)[C@]2(O1)O[C@]1(OC(=O)C=C1c1cc(Br)c(O)c(Br)c1)C(c1cc(Br)c(O)c(Br)c1)=C2c1cc(Br)c(O)c(Br)c1,Toxic
4,O=C1C=C(c2ccc(O)cc2)[C@]2(O1)O[C@]1(OC(=O)C=C1c1ccc(O)cc1)C(c1ccc(O)cc1)=C2c1ccc(O)cc1,Toxic

# Molecular target: Alpha-synuclein (Homo sapiens) (UniProt P37840)
# Experiment: Inhibition of alpha-Synuclein (unknown origin) aggregation at compound to protein molar ratio of 5:1 incubated for 36 hrs under shaking condition and measured every 6 hrs by Thioflavin T based fluorescence assay relative to control
# Details: concentration not given here
# How it was run: as §1
row,Compound,inhibition [%]
1,O=C1C=C(c2ccc(O)cc2)[C@]2(O1)O[C@]1(OC(=O)C=C1c1ccc(O)cc1)C(c1ccc(O)c(Br)c1)=C2c1ccc(O)cc1,92.9
2,O=C1C=C(c2cc(Br)c(O)c(Br)c2)[C@]2(O1)O[C@]1(OC(=O)C=C1c1cc(Br)c(O)c(Br)c1)C(c1ccc(O)c(Br)c1)=C2c1ccc(O)c(Br)c1,99.9
3,O=C1C=C(c2cc(Br)c(O)c(Br)c2)[C@]2(O1)O[C@]1(OC(=O)C=C1c1cc(Br)c(O)c(Br)c1)C(c1cc(Br)c(O)c(Br)c1)=C2c1cc(Br)c(O)c(Br)c1,89
4,O=C1C=C(c2ccc(O)cc2)[C@]2(O1)O[C@]1(OC(=O)C=C1c1ccc(O)cc1)C(c1ccc(O)cc1)=C2c1ccc(O)cc1,75.2

# System: Staphylococcus aureus
# Experiment: Antibacterial activity against methicillin-resistant Staphylococcus aureus ATCC 43300 assessed as inhibition of bacterial growth measured after 18 hrs by resazurin based fluorescent plate reader
# Assay type: functional, organism-based
# Details: ATCC 43300, 18 h
# How it was run: (§2)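 Broth microdilution in lysogeny broth; overnight culture (16-18 h, 37.5 °C) adjusted to 5 × 10^5 CFU/mL inoculum. DMSO stocks serially diluted 1:2 (ten-fold series); fusidic acid positive and 5% DMSO negative controls. Plates shaken at 100 rpm, 18 h at 37.5 °C, then 704 µM resazurin added (stock), further 1 h; fluorescence ex 544/em 590 nm.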
row,Compound,IC50 [µM]
1,O=C1C=C(c2ccc(O)cc2)[C@]2(O1)O[C@]1(OC(=O)C=C1c1ccc(O)cc1)C(c1ccc(O)c(Br)c1)=C2c1ccc(O)cc1,16.1
2,O=C1C=C(c2cc(Br)c(O)c(Br)c2)[C@]2(O1)O[C@]1(OC(=O)C=C1c1cc(Br)c(O)c(Br)c1)C(c1ccc(O)c(Br)c1)=C2c1ccc(O)c(Br)c1,> 10
3,O=C1C=C(c2cc(Br)c(O)c(Br)c2)[C@]2(O1)O[C@]1(OC(=O)C=C1c1cc(Br)c(O)c(Br)c1)C(c1cc(Br)c(O)c(Br)c1)=C2c1cc(Br)c(O)c(Br)c1,> 10
4,O=C1C=C(c2ccc(O)cc2)[C@]2(O1)O[C@]1(OC(=O)C=C1c1ccc(O)cc1)C(c1ccc(O)cc1)=C2c1ccc(O)cc1,> 10

# System: Staphylococcus aureus
# Experiment: Antibacterial activity against methicillin-sensitive Staphylococcus aureus ATCC 25923 assessed as inhibition of bacterial growth measured after 18 hrs by resazurin based fluorescent plate reader
# Assay type: functional, organism-based
# Details: ATCC 25923, 18 h
# How it was run: as §2
row,Compound,IC50 [µM]
1,O=C1C=C(c2ccc(O)cc2)[C@]2(O1)O[C@]1(OC(=O)C=C1c1ccc(O)cc1)C(c1ccc(O)c(Br)c1)=C2c1ccc(O)cc1,10.8
2,O=C1C=C(c2cc(Br)c(O)c(Br)c2)[C@]2(O1)O[C@]1(OC(=O)C=C1c1cc(Br)c(O)c(Br)c1)C(c1ccc(O)c(Br)c1)=C2c1ccc(O)c(Br)c1,> 10
3,O=C1C=C(c2cc(Br)c(O)c(Br)c2)[C@]2(O1)O[C@]1(OC(=O)C=C1c1cc(Br)c(O)c(Br)c1)C(c1cc(Br)c(O)c(Br)c1)=C2c1cc(Br)c(O)c(Br)c1,> 10
4,O=C1C=C(c2ccc(O)cc2)[C@]2(O1)O[C@]1(OC(=O)C=C1c1ccc(O)cc1)C(c1ccc(O)cc1)=C2c1ccc(O)cc1,> 10

# Molecular target: Alpha-synuclein (Homo sapiens) (UniProt P37840)
# Experiment: Inhibition of alpha-Synuclein (unknown origin) aggregation assessed as times difference in midpoint of aggregation at compound to protein molar ratio of 5:1 incubated for 36 hrs under shaking condition and measured every 6 hrs by Thioflavin T based fluorescence assay relative to control
# Details: not given
# How it was run: as §1
row,Compound,TIME [h]
1,O=C1C=C(c2ccc(O)cc2)[C@]2(O1)O[C@]1(OC(=O)C=C1c1ccc(O)cc1)C(c1ccc(O)c(Br)c1)=C2c1ccc(O)cc1,4
2,O=C1C=C(c2cc(Br)c(O)c(Br)c2)[C@]2(O1)O[C@]1(OC(=O)C=C1c1cc(Br)c(O)c(Br)c1)C(c1ccc(O)c(Br)c1)=C2c1ccc(O)c(Br)c1,10
3,O=C1C=C(c2cc(Br)c(O)c(Br)c2)[C@]2(O1)O[C@]1(OC(=O)C=C1c1cc(Br)c(O)c(Br)c1)C(c1cc(Br)c(O)c(Br)c1)=C2c1cc(Br)c(O)c(Br)c1,13.7
4,O=C1C=C(c2ccc(O)cc2)[C@]2(O1)O[C@]1(OC(=O)C=C1c1ccc(O)cc1)C(c1ccc(O)cc1)=C2c1ccc(O)cc1,14.5

# System: not listed separately
# Experiment: Selectivity index, ratio of IC50 for cytotoxicity against human HEK293 cells to IC50 for antiplasmodial activity against Plasmodium falciparum 3D7
# Assay type: toxicity, cell-based
# Details: read-out: Ratio IC50
row,Compound,selectivity ratio
1,O=C(O)c1cc2c([nH]c3ccc(Br)cc32)c(C(=O)c2cn(S(=O)(=O)O)c3ccc(Br)cc23)n1,2.66
2,O=C1C=C(c2ccc(O)cc2)[C@]2(O1)O[C@]1(OC(=O)C=C1c1ccc(O)cc1)C(c1ccc(O)cc1)=C2c1ccc(O)cc1,7.6

# Molecular target: Alpha-synuclein (Homo sapiens) (UniProt P37840)
# Experiment: Inhibition of alpha-Synuclein (unknown origin) aggregation at compound to protein molar ratio of 1:1 incubated for 36 hrs under shaking condition and measured every 6 hrs by Thioflavin T based fluorescence assay relative to control
# Details: concentration not given here
# How it was run: as §1
row,Compound,inhibition [%]
1,O=C1C=C(c2ccc(O)cc2)[C@]2(O1)O[C@]1(OC(=O)C=C1c1ccc(O)cc1)C(c1ccc(O)c(Br)c1)=C2c1ccc(O)cc1,24.9
2,O=C1C=C(c2cc(Br)c(O)c(Br)c2)[C@]2(O1)O[C@]1(OC(=O)C=C1c1cc(Br)c(O)c(Br)c1)C(c1ccc(O)c(Br)c1)=C2c1ccc(O)c(Br)c1,34.3
3,O=C1C=C(c2cc(Br)c(O)c(Br)c2)[C@]2(O1)O[C@]1(OC(=O)C=C1c1cc(Br)c(O)c(Br)c1)C(c1cc(Br)c(O)c(Br)c1)=C2c1cc(Br)c(O)c(Br)c1,13.3
4,O=C1C=C(c2ccc(O)cc2)[C@]2(O1)O[C@]1(OC(=O)C=C1c1ccc(O)cc1)C(c1ccc(O)cc1)=C2c1ccc(O)cc1,60
